Source: PubChem BioAssay
The list is not random: actives were taken first. Their share in the collection is about 2.1%.
APJ antagonist – APJ receptor antagonism; inhibition, % at 20 µM; CHO-K1 APJ beta-arrestin complementation, luminescence; AID 2521; P35414; actives 0.32% (n = 330,000);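 active = inhibition above about 40% at 20 µM, limit read from the data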;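 also: cells challenged with 10 nM apelin-13 agonist together with compound; plate controls were apelin-13 plus DMSO wells for no effect and DMSO wells lacking apelin-13 for full effect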
APJ agonist – APJ receptor agonism; P35414; CHO-K1 APJ PathHunter beta-arrestin, luminescence; 0% DMSO wells, 100% apelin; activation, % at 20 µM; actives 0.11% (n = 330,000);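 active = activation more than six SD over the plate average, tested at 20 µM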;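 also: 0% = DMSO alone and 100% = apelin-13 at 10 nM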
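Material: engineered CHO-K1 APJ arrestin reporter cells; amount: 1000 CHO-K1 reporter cells seeded per well; incubation: compound stimulation 90 min at 25 °C, detection 60 min; signal: luminescent beta-gal fragment complementation, chemiluminescent substrate; read-out basis: APJ agonist activity; controls: DMSO-only wells as negative, 10 nM Apelin-13 as positive control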
CCR6 antagonist – antagonists of human CCR6 receptor | P51684 | CHO-K1 CCR6 PathHunter beta-arrestin, luminescence, CCL20-stimulated | inhibition, % at 20 µM | actives 0.49% (n = 340,000) | AID 493098;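 active = compounds whose inhibition of the agonist-driven luminescence signal at 20 µM reaches about 50%, limit read from the data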;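 also: cells stimulated with CCL20 at 14 nM final; plate controls were DMSO with CCL20 for no effect and DMSO without agonist for full effect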
HTR2A ag – activates the mouse 5-HT2A serotonin receptor. actives 0.66% (n = 360,000). CHO-K1 mHTR2A beta-arrestin complementation, luminescence; percent of 30 µM serotonin response. P35363. activation, % at 7.6 µM;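 active = activation above a run cutoff, the mean activation of all tested compounds plus 3 SD, cut at about 14% in these data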;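 also: 0% = plate median of compound wells and 100% = 30 µM serotonin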
CXCR6 block – inhibitors of human CXCR6 receptor; AID 602244; O00574; actives 0.36% (n = 360,000); CHO-K1 PathHunter CXCR6 beta-arrestin, luminescence; inhibition, % at 20 µM; in the data active = inhibition above about 34%, passing the limit was not always enough;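 also: antagonist mode with CXCL16 agonist at 10 nM final; 0% = 10 nM CXCL16 with DMSO and 100% = unstimulated wells without agonist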
Target sequence (O00574 whole entry, looked up): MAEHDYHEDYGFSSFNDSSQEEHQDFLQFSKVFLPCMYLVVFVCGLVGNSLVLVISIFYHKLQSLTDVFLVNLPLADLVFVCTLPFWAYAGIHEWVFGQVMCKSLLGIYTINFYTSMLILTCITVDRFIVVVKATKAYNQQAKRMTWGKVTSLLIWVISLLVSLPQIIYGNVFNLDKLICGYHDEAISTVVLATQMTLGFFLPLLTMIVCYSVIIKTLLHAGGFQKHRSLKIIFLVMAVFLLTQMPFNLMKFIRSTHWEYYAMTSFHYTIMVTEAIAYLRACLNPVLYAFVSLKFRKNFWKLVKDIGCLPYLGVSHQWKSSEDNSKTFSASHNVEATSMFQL
EBI2 antag – EBI2 (human) antagonism; P32249; EBI2 beta-arrestin recruitment, luminescence, 7a,25-OHC stimulated; inhibition, % at 5 µM; actives 0.81% (n = 360,000); AID 651636; in the data active = inhibition above about 38%;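 also: enzyme fragment complementation signal reports receptor beta-arrestin coupling in cells; 0% = agonist plus DMSO wells and 100% = wells without agonist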
APJ antag confirm – APJ receptor antagonism confirmation. AID 2766. shares compounds with APJ antagonist. actives 66% (n = 950). APJ beta-arrestin recruitment, luminescence, antagonist mode. inhibition, % at 20 µM; in the data active = inhibition above about 50%
Active calls of the source: *; nt = no result given.

SMILES	APJ antagonist	APJ agonist	CCR6 antagonist	HTR2A ag	CXCR6 block	EBI2 antag	APJ antag confirm
O=C(/C=C/c1ccccc1)NNC(=O)c1cccc(Cl)c1	6	-2	10	-2	-11	1	nt
CCOc1ccc(-c2c(C(=O)N/N=C/c3cccc(Br)c3)nnn2-c2nonc2N)cc1	45*	-4	18	-1	15	18	47
O=C1C=C(N2CCOCC2)CO1	42*	-4	7	-4	7	-3	-5
CC(C)(C)c1cc(CCC(=O)NNC(=S)NC(=O)c2ccccc2)cc(C(C)(C)C)c1O	51*	-9	58*	1	58*	34	135*
Cc1ccc(C(C[N+](=O)[O-])Sc2ccc(N)cc2)cc1 (stereo not drawn)	46*	1	52*	-3	53*	-29	74*
Cc1nn(Cc2ccc(Cl)cc2)c(C)c1NC(=O)C1CC=CCC1C(=O)O (stereo not drawn)	50*	-2	20	-1	-1	-9	33
O=C1c2cccc3cccc(c23)C(=O)N1c1nccs1	-8	-4	-4	1	5	-17	nt
O=C(Nc1nc2ccc(F)cc2s1)c1ccccn1	77*	-11	65*	nt	nt	nt	68*
COc1ccccc1N1CCN(CC(=O)c2c(C)n(C)c3ccccc23)CC1	6	8	11	-6	-25	4	nt
Cc1cc(NC(=O)c2c(F)cccc2Cl)n(-c2nc3ccccc3[nH]2)n1	55*	-1	61*	-5	-14	14	27
COc1ccc([C@H]2CC(=O)C=C(c3cccc4c3Oc3ccccc3S4)C2)cc1	7	-3	4	-6	-1	-5	nt
CCOC(=O)C1=CN(c2cccc(F)c2)C=C(C(=O)OCC)C1c1cc(OC)c(O)c([N+](=O)[O-])c1	44*	-4	49	-2	27	7	23
CCOC(=O)N1CCN(C(=O)c2ccc(Cl)c(NC(=O)c3cccs3)c2)CC1	-4	-1	4	-2	5	6	nt
O=C(NCC(=O)N1CCN(c2ccccc2O)CC1)c1ccc(Br)o1	-6	-3	8	1	-10	-10	nt
CCCn1nnnc1NCc1ccccc1C	7	1	12	1	-7	-4	nt
CCOc1cc(/C=C2\CCC/C(=C\c3cc(Cl)c(O)c(OCC)c3)C2=O)cc(Cl)c1O	58*	-8	51*	-11	60*	40	111*
CSc1ccc(CN2C(=O)C(F)(F)Oc3c(C(C)=O)cccc32)cc1	nt	nt	nt	0	-6	1	nt
Oc1ccc(-c2nccc(-c3ccccn3)n2)cc1	7	-3	2	-3	8	2	nt
Cc1ccc(NNC(=O)c2c(C)noc2C)cc1Cl	56*	-13	14	-2	4	19	70*
CCCc1cc(=O)n2nc(N3CCC(C(=O)Nc4cccc(C(C)=O)c4)CC3)sc2n1	-5	-3	21	9	-11	-4	nt
O=C(Nc1ccc(C(F)(F)F)cc1)C1CCCCN1S(=O)(=O)c1ccccc1 (stereo not drawn)	-1	-3	11	-5	-6	11	nt
Cc1cc(C)nc(NNS(=O)(=O)c2c(F)cc(F)cc2Br)n1	67*	-11	47	11	33	22	114*
NC(=O)c1sc2nc(-c3ccccc3)c3c(c2c1N)CCCC3	47*	-10	11	0	13	6	16
Cn1c(=O)c2sccc2n2c(CCCC(=O)NCc3ccc(F)cc3)nnc12	-16	1	9	-2	5	11	nt
CCOC(=O)c1ccc(S(=O)(=O)NNC(=O)c2cccc(N(C)C)c2)cc1	50*	0	5	0	-1	-8	19
SMILES	APJ antagonist	APJ agonist	CCR6 antagonist	HTR2A ag	CXCR6 block	EBI2 antag	APJ antag confirm
NS(=O)(=O)c1ccc(N=Nc2ccc(O)c3ncccc23)cc1	49*	-10	64*	-13	48*	4	87*
CCc1ccc2c(c1)C1(NN=C(c3cccc4ccccc34)S1)C(=O)N2 (stereo not drawn)	42*	-8	nt	-3	26	21	39
Cc1ccc(S(=O)(=O)N2C(=O)CCC2C(=O)O/N=C(\N)c2ccccc2)cc1 (stereo not drawn)	-37	12	-6	-4	-3	5	nt
O=C(Cc1ccccc1)NCC(=O)OCC(=O)c1cccc([N+](=O)[O-])c1	46*	-7	53*	-2	22	14	68*
COc1ccc(N2CC(C(=O)Nc3ccccc3C(=O)NC3CC3)CC2=O)cc1 (stereo not drawn)	41*	1	2	2	-14	-11	7
O=C(c1ccc(F)cc1)N1CCN(S(=O)(=O)c2ccc3c(c2)OCCO3)CC1	nt	nt	nt	2	1	8	nt
COc1ccc(S(=O)(=O)N2CCC(=O)N2)cc1	46*	-15	20	2	13	1	50
Oc1ccc(N=Nc2ccc3c(c2)OCCO3)c2ncccc12	53*	-5	54*	-9	35	8	89*
COc1cc(/C=N/NS(=O)(=O)c2ccc(C)c([N+](=O)[O-])c2)cc([N+](=O)[O-])c1O	50*	-6	47	-4	27	1	60*
COc1ccc(CN2C(=O)C(Cc3ccccc3)Nc3ncnc(N4CCCCC4)c32)cc1 (stereo not drawn)	-32	-12	43	-1	31	7	nt
COc1cc(Cl)cc(/C=C/c2ccc3cccc(O)c3n2)c1OC	41*	-8	41	-3	40	22	37
Cc1[nH]c2ccccc2c1Cc1nnc(SCc2ccccc2)o1	48*	-4	1	-9	6	12	31
Cc1ccc([C@H]2C[C@H](O)[C@@H](n3cc(C4CC4)nn3)CN2Cc2cccs2)cc1	nt	nt	nt	5	4	-2	nt
CCOC(=O)c1cccc(NC(=O)COc2nsnc2N2CCOCC2)c1	9	2	16	4	-10	6	nt
CN1CCc2cc(Cl)c(O)cc2[C@@H](c2ccccc2)C1	nt	nt	6	7	-1	nt	nt
CCCCn1c(N)c(N(C)C(=O)c2cc3c(F)cccc3s2)c(=O)[nH]c1=O	1	-3	4	1	3	3	nt
CCN1C[C@@H]2[C@@H]3C(=O)N(Cc4ccccc4)C(=O)[C@@H]3[C@](C)(C1=O)N2C(=O)c1ccc(Br)cc1	nt	nt	5	0	3	-2	nt
CC1=C([N+](=O)[O-])C(c2ccccc2)NC(=O)N1 (stereo not drawn)	13	-3	1	4	1	-2	nt
